Screening results deposited in PubChem BioAssay by several laboratories.
b-catenin transl = modulators of beta-catenin nuclear translocation, primary screen, imaging, HeLa cells, immunofluorescence, high-content; nuclear translocation activity, % at 5 µM; hit rate 0.3% among 190,000; AID 1665, 2009;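 active = nuclear translocation activity above 50% at 5 µM, with a well cell count of 50 or more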;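 also: per-cell ratio of nuclear to cytoplasmic median beta-catenin stain intensity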
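System: Human HeLa cells, endogenous beta-catenin | Compound dosing: 5 µM primary, 0.02–20 µM confirmation | Timing: 24 h compound exposure at 37°C, 5% CO2 | Measured by: Fluorescence imaging of beta-catenin antibody stain plus DAPI | Read-out basis: % activation of per-cell nuclear versus cytoplasmic median beta-catenin signal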
MT stabilize HCS = microtubule stabilizers in HeLa cells, primary screen, imaging, high-content imaging. hit rate 0.83% among 200,000. AID 2205, 2009. % tubulin-high responders, % at 10 µM. HeLa tubulin immunostaining HCS, 24 h; share of cells brighter than vehicle mean+2SD;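 active = plate Z-score above 3 for both tubulin-high and condensed-nucleus cell shares, with cell loss under 80%, at 10 µM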;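 also: anti alpha tubulin signal scored within the nucleus-defined area of each cell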
BaF3 tox = parental Ba/F3 cell viability inhibition, counter-screen for JAK2V617F inhibitor project, murine pro-B, CellTiter-Glo luminescence; hit rate 1.1% among 220,000; CellTiter-Glo ATP luminescence; inhibition, % at 5.6 µM; AID 1486, 2009;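 active = inhibition above a per-campaign cutoff, the mean inhibition of all tested compounds plus 3 SD, cut at about 27% in these data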
IEC-6 cytotox = cytotoxicity in IEC-6 intestinal epithelial cells, primary screen, cytotoxicity control for KLF5 inhibitor project, cell-based, luminescence; IEC-6 cytotoxicity, luminescence viability; inhibition, % at 5 µM; hit rate 0.78% among 290,000; in the data active = inhibition above about 22%
APP 5UTR inh = inhibitors of APP translation via 5'UTR reporter, primary screen, APP 5'UTR luciferase, SH-SY5Y cells; inhibition, % at 2 µM; SH-SY5Y APP 5'UTR-luciferase reporter, luminescence; hit rate 0.82% among 190,000;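 active = inhibition above a set limit, derived from the sample mean plus 3 SD, cut at about 45% in these data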
Ba/F3 V617F tox = reduced viability of JAK2V617F-dependent Ba/F3 cells, primary screen, JAK2V617F inhibitor project, cell-based, Ba/F3 EpoR-JAK2V617F, luminescence; ATP luminescence; inhibition, % at 5.6 µM; hit rate 1.1% among 220,000; AID 1446, 2008;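 active = inhibition above the campaign mean plus 3 SD over all tested compounds, cut at about 24% in these data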;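 also: cytokine-independent growth of Ba/F3 cells driven by EpoR plus mutant JAK2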
Numbers stand for hits; - = inactive; . = not tested or not shown. Hits are enriched below; roughly 2.2% of the tested compounds scored in any of these assays.

SMILES	b-catenin transl	MT stabilize HCS	BaF3 tox	IEC-6 cytotox	APP 5UTR inh	Ba/F3 V617F tox
c1ccc(-c2csc3ncnc(NCC4COc5ccccc5O4)c23)cc1 (centres undefined)	-	-	70.9	-	-	71.5
COc1ccc(/C=N/NC(=O)c2c(Br)cnn2C)c2ccccc12	.	.	.	-	.	.
Cn1cc(CN2C[C@H]3CC[C@H]2C3)c(-c2ccccc2F)n1	-	-	31	-	-	55
COc1ccccc1N1CCN(C(=O)c2ccc(S(=O)(=O)N3CCCCCC3)cc2)CC1	.	-	94	-	-	-
Cc1ccc(NC(=O)C[n+]2cc(-c3ccc(C)cc3)n3c2CCC3)cc1	-	.	-	-	.	-
Cn1cc([N+](=O)[O-])c(C(=O)Nc2cc(Oc3cccnc3)cc([N+](=O)[O-])c2)n1	-	-	51	24	96	66
OCCC1CN(C2CCC2)CCN1Cc1ccc(F)c(F)c1 (centres undefined)	.	.	.	-	.	.
Cc1ccc(C)c(CN2CCCN(Cc3cc(C)ccc3C)S2(=O)=O)c1	.	.	.	-	.	.
Cc1nc(CS(=O)(=O)c2ccc(Cl)cc2)cc(Sc2ccc(Cl)cc2)n1	-	-	-	-	-	-
COc1ccc(S(=O)(=O)N(C(=O)c2ccncc2)c2ccc3oc4c(c3c2)CCCC4)cc1	-	22	-	-	-	-
O=C(c1ccncc1)N(c1ccc2oc3c(c2c1)CCCC3)S(=O)(=O)c1cccc([N+](=O)[O-])c1	-	-	-	-	-	-
COc1ccc(NC(=O)CN(C)C(=O)CCc2c[nH]c3ccccc23)cc1	.	.	.	-	.	.
Cc1cc(C(=O)N/N=C/c2cc(N=Nc3ccccc3)ccc2O)n[nH]1	-	-	-	-	49.5	-
CCOC(=O)Cn1c(=O)oc2cc(S(=O)(=O)N(C)c3ccc(OC)cc3)ccc21	-	.	-	-	.	-
CCOC(=O)c1c(C)c(C(=O)Nc2ccc(N(C)C)cc2)c(C)n1CC	-	13	-	-	-	-
COc1ccccc1OC(=O)Cc1cccc2ccccc12	.	.	.	-	.	.
Cc1cnc(NC(=O)c2nn(C)cc2[N+](=O)[O-])s1	-	-	-	-	-	-
C=CCn1c(-c2ccc(N)cc2)nc2ccccc21	.	-	-	-	-	-
OCC[C@@H]1C[C@H](O)[C@@H](O)[C@]2(Cc3ccccc3CO2)O1	.	.	.	-	.	.
CCc1ccc(-c2nnn(CCC#N)n2)cc1	-	-	-	-	-	-
CCN(c1ccc(NC(=O)COC(=O)CCc2cc(OC)c(OC)c(OC)c2)cc1)C(C)C	-	-	80	-	-	-
COc1cc(OC)c(C2=NOC(C(=O)NCc3cccnc3)C2)cc1Cl (centres undefined)	.	.	.	-	.	.
O=c1oc2ccccc2c(Nc2ccc3ccccc3c2)c1[N+](=O)[O-]	-	46.0	-	-	-	-
CCOC(=O)c1cc(C#N)c(Oc2ccccc2)nc1-c1ccccc1	-	-	-	-	-	-
Nc1ccn([C@@H]2O[C@H](CO)[C@@H](O)C2O)c(=O)n1 (some centres undefined)	-	.	72.0	92.8	.	74.8
SMILES	b-catenin transl	MT stabilize HCS	BaF3 tox	IEC-6 cytotox	APP 5UTR inh	Ba/F3 V617F tox
Cc1n[nH]c(C)c1C(=O)CC1(O)C(=O)N(Cc2ccccc2)c2ccc(Br)cc21 (centres undefined)	.	-	-	-	-	-
CCN(CC(=O)Nc1ccc([N+](=O)[O-])cc1OC)c1ccccc1	-	-	-	-	-	-
CCOc1ccc(NCc2nnc(SCC(=O)Nc3cc(C)on3)n2-c2ccc(OC)cc2)cc1	-	-	-	-	-	-
Clc1ccccc1C1=Nn2c(nnc2-c2ccco2)SC1	-	.	-	-	.	-
COc1ccc(CNC(=O)C2CCN(S(=O)(=O)c3ccc4c(c3)C(C)(C)C(=O)N4C)CC2)cc1	.	.	.	-	.	.
COc1ccc(-c2noc(CCCC(=O)O)n2)cc1	.	-	-	-	56	-
FC(F)Sc1ccc(-n2c(-c3ccc(Cl)cc3)c[n+]3c2CCC3)cc1	-	-	44.3	-	-	23.9
Cc1cc2oc(=O)cc(CN3CCCCC3C)c2cc1Cl (centres undefined)	.	.	.	-	.	.
CC(C)NC(=O)Cn1c(SCC(=O)N2c3ccccc3CC2C)nc2ccccc21 (centres undefined)	-	-	95.1	-	-	-
O=C(CCCn1c(=S)[nH]c2cc3c(cc2c1=O)OCO3)N1CCN(c2ncccn2)CC1	-	-	57	-	-	64
CC(C)c1ccc(-c2nnn(CCC(=O)O)n2)cc1	-	-	-	-	82	-
C=CCn1c(SCC(=O)c2[nH]c(C)c(C(=O)OCC)c2C)nc2scc(-c3ccc(OC)cc3)c2c1=O	-	-	-	-	60	-
Cc1ccc(-c2nnc(SCC(C)C)n2C)cc1	-	-	33	-	-	30
CCOC(=O)C1CCN(C/C=C/c2ccccc2[N+](=O)[O-])CC1	.	.	.	-	.	.
Cc1cc(NC(=O)c2cc(-c3cccc(OCC(C)C)c3)nc3ccccc23)no1	.	.	.	-	.	.
CCN(C(=S)NCCOC)c1cccc2ccccc12	-	-	27	-	-	32
C(=C\c1nc2ccccc2[nH]1)/c1ccccc1	.	41	-	-	-	-
N#C/C(=C\c1cc(Cl)cc(Cl)c1O)C(=O)NC1CCCCC1	-	-	-	-	-	-
CC1CCN(Cc2nnnn2CCCC(=O)NCCc2cnn(C)c2)CC1	.	.	.	-	.	.
COc1cc([N+](=O)[O-])cc(/C=N/NC(=O)CC#N)c1O	-	-	-	-	-	-
O=C1C(Nc2ccccc2)=C(N2CCCCC2)C(=O)c2ccccc21	-	-	102	-	-	98
CCOC(=O)c1[nH]c2ccc(OC)cc2c1NC(=S)N1CCN(c2ccccc2OC)CC1	-	20.1	-	-	-	-
CCCCN(C(=O)c1cc2ccccc2o1)c1c(N)n(CC(C)C)c(=O)[nH]c1=O	.	-	-	-	54	-
CCSc1nc(-c2ccccc2)nc(C(Cl)Cl)n1	-	-	-	-	47.1	-
CCOC(=O)c1cc2c(ccn2-c2ccc(F)cc2)n1CC(=O)NC(C)(C)C	-	-	90	-	-	-
SMILES	b-catenin transl	MT stabilize HCS	BaF3 tox	IEC-6 cytotox	APP 5UTR inh	Ba/F3 V617F tox
Cc1nc2nc(C)c(NS(=O)(=O)c3ccc4c(c3)CCCC4)c(=O)n2[nH]1	.	.	.	-	.	.
O=C(O)/C=C/c1ccc(OCc2cccc(F)c2)cc1	-	-	-	-	-	-
CCc1nc(N2CCN(C(=O)c3ccco3)CC2)c2oc3ccccc3c2n1	-	26.7	-	-	-	-
CC(C)(C)C(=O)NC(=S)Nc1ccccc1C(=O)Nc1ccccc1	-	-	95	-	-	-
COc1ccccc1N=CC1=C(O)CC(c2ccccc2)CC1=O (centres undefined)	96	-	-	-	-	-
Cn1c(C(=O)N2CCCC(C(=O)N3CCN(C(=O)c4ccco4)CC3)C2)cc2sccc21 (centres undefined)	.	-	-	-	-	-
O=C(c1ccco1)N1CCN(CC(=O)N2CCCc3c2c(=O)oc2ccc(O)cc32)CC1	-	-	-	-	-	-
CC/C(=N\NC(=O)CCC(=O)NCc1ccccc1)c1ccc(O)cc1	-	12	-	-	-	-
